Reference: ChEMBL document CHEMBL1130383, “Anesthetic activity of novel water-soluble 2 beta-morpholinyl steroids and their modulatory effects at GABAA receptors” (J Med Chem, 1997)

What was measured:
[1] = species: Mus musculus; experiment: Effect on interval between loss of righting reflex and return to righting reflex (sleep duration) was measured at a dose twice that of hypnotic dose; caused convulsions and was not tested for the sleeping duration; type: functional, organism-based
[2] = tested on: Mus musculus; experiment: Hypnotic dose by observing loss of righting reflex for a minimum period of 30 sec in 50% of treated mice after iv administration; caused convulsions and not tested further; type: functional, organism-based
[3] = target: GABA-A receptor; anion channel; experiment: The concentration required to inhibit 50% of binding of [35S]TBPS to Gamma-aminobutyric acid A receptor to rat whole brain membranes.; type: cell membranes
[4] = target: GABA-A receptor; anion channel (Bos taurus) (UniProt P10063+P08220+P20237+P08219+P10064+P22300); experiment: Concentration required to potentiate GABA-evoked currents in voltage-clamped bovine chromaffin cells by 300%; type: functional
Procedure, shortened: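 Adult bovine chromaffin cells, primary culture, recorded 4 h to 2 days after plating. Whole-cell patch clamp, continuous superfusion with 140 mM NaCl, 2.8 mM KCl, 2 mM MgCl2, 1 mM CaCl2, 10 mM HEPES (pH 7.2). CsCl-based pipette solution, room temperature (18–22 °C). Currents filtered at 500 Hz. Steroid concentration enhancing the GABA-evoked response by 300% of control was interpolated; mean ± SEM of N cells.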

[5] = tested on: Mus musculus; experiment: Hypnotic dose was determined by observing loss of righting reflex for a minimum period of 30 sec in 50% of treated mice after i.v. administration.; type: functional
Procedure, shortened: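 Male CFLP mice (25–35 g), tested in the light period. Groups of eight received an i.v. lateral tail vein injection over 10 s (10 mL kg-1) on a μmol/kg dose series, e.g. 2–16, with extra doses added. Vehicle was saline for amine salts; standards were in HPCD/saline, emulsion or saline. HD50 with 95% confidence limits was obtained by probit analysis of the fraction showing LRR ≥30 s.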

[6] = Therapeutic index by the ratio between LD50 to HD50

## CC(=O)SCC(=O)[C@H]1CC[C@H]2[C@@H]3CC[C@H]4C[C@H](O)[C@@H](N5CCOC(C)(C)C5)C[C@]4(C)[C@H]3CC[C@]12C
[1]
  SD: Convulsant
[2]
  HD50: Convulsant
[3]
  IC50: 0.032 µM

## C[C@]12C[C@H](N3CCOCC3)[C@@H](O)C[C@@H]1CC[C@H]1[C@@H]3CC[C@H](C(=O)CCl)[C@@]3(C)CC(=O)[C@@H]12
[1]
  SD: Convulsant
[2]
  HD50: Convulsant
[4]
  POT: 1500 nM
[3]
  IC50: 9.04 µM

## CC[C@@H]1CN([C@H]2C[C@@]3(C)[C@@H](CC[C@H]4[C@@H]5CC[C@H](C(C)=O)[C@@]5(C)CC(=O)[C@@H]43)C[C@@H]2O)CCO1
[4]
  POT: 910 nM
[3]
  IC50: 0.317 µM
[5]
  HD50: 8.7 µM/kg
[6]
  selectivity ratio: 5.8

## CCCC(C)C1(CC)C(=O)NC(=S)NC1=O (centres undefined) [THIOPENTAL]
[4]
  POT: 30000 nM
[3]
  IC50: 29.5 µM
[5]
  HD50: 83 µM/kg
[6]
  selectivity ratio: 3.7

## C[C@]12C[C@H](N3CCOCC3)[C@@H](O)C[C@@H]1CC[C@@H]1[C@@H]2CC[C@]2(C)[C@@H](C(=O)CCl)CC[C@@H]12
[4]
  POT: 150 nM
[3]
  IC50: 0.171 µM
[5]
  HD50: 8.5 µM/kg
[6]
  selectivity ratio: 6.1
